# Only some compounds are listed: those with a hit (about 2% of all), similar ones and a draw of the others.
# Diaphorase act – diaphorase activation or chemical reduction counter-screen. Diaphorase/resazurin coupled assay, resorufin fluorescence, 16 min; stronger effect = higher value; 1 = vehicle wells, 0 = NADH-free wells. activation factor at 20 µM. hit rate 0.005% among 190,000;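 active = diaphorase activity raised at least twofold by the compound at 20 µM; inactive = activation factor below 2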
#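 Test system: Clostridium kluyveri diaphorase, purified enzyme. Buffer or medium: 50 mM HEPES pH 7.4 buffer plus MgCl2 and Tween 20. Also added: 0.114 mM NADH and 0.1 mM resazurin, final amounts. Dosing: compound 20 µM once, DMSO 1%. Schedule: 16 min enzyme reaction, ambient temperature. Detection: fluorescence of resorufin, 544 nm excitation, 590 nm emission.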
# p47phox inh – inhibitors of human p47phox binding. P14598. AID 1274. inhibition, % at 24.7 µM. hit rate 0.53% among 220,000. p47phox/p22phox peptide binding, fluorescence polarization, 2 h;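 note: 0% = p47phox with labelled peptide and 100% = labelled peptide alone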
# eIF4E 4G PPI – eIF4E/eIF4G interaction inhibition in translation initiation; AID 782; inhibition, % at 21.7 µM; hit rate 0.37% among 220,000; TR-FRET eIF4E-eIF4GI(517-606) binding, 2 h;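 note: 0% = full FRET control wells and 100% = background wells lacking eIF4GI fragment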
# 14-3-3 Bad inh – disrupts binding of bovine 14-3-3 zeta to phospho-Bad peptide. P63103. TR-FRET 14-3-3zeta/Dy647-pBad peptide displacement, 1 h. inhibition, % at 21.7 µM. hit rate 0.71% among 220,000;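 active = inhibition above about 70%, limit read from the data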;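 note: 0% = full 14-3-3 plus peptide FRET controls and 100% = background without 14-3-3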
# Hck-Nef inh – blocks Nef-activated human Hck kinase. P08631. Recombinant Hck-YEEI plus Nef, Z-Lyte FRET kinase assay. inhibition, % at 20 µM. hit rate 0.68% among 220,000. AID 463187;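 active = Hck-Nef kinase inhibition above about 50%, limit read from the data; inactive = inhibition below that limit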;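 note: 0% = DMSO with Hck plus Nef and 100% = Hck alone without Nef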
# Target sequence (P08631 whole entry, looked up): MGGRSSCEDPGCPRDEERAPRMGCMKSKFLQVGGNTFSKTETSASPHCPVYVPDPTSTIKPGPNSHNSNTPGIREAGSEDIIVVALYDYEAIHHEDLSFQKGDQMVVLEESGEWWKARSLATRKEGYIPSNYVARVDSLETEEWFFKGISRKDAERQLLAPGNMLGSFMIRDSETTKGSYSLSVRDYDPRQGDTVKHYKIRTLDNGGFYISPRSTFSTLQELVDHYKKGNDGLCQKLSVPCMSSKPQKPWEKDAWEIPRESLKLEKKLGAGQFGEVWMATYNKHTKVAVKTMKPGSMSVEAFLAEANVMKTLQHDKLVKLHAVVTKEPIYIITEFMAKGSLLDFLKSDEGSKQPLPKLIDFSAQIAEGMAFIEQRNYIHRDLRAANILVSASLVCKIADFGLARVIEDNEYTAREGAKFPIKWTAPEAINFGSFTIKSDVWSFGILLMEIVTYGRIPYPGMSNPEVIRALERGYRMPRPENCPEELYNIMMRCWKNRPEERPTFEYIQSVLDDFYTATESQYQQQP
# Hck-Nef confirm – Hck-Nef kinase inhibition, confirmation; hit rate 28% among 1,300; shares compounds with Hck-Nef inh; calls only at 10 µM; Recombinant Hck-YEEI:Nef, Z-Lyte FRET kinase assay;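 active = average inhibition of at least 50%, with Z-scores no higher than 3 in both the phospho-tyrosine peptide and fluorescence counterscreens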
# Starred values were filed as active, the others as inactive; i = inactive; nt = no result shown; + = active, no number; [ ] = remark or other dose.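 Rule for the calls, unless noted: active = inhibition above about 30% (limit read from the data); inactive = the rest.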
SMILES,Diaphorase act,p47phox inh,eIF4E 4G PPI,14-3-3 Bad inh,Hck-Nef inh,others
COc1ccc2c(C=O)cn(C)c2c1,1,-13.3,5.7,8.8,15.0,
Cc1cccc2c1c1ccc3c(c1n2C)C(=O)C=CC3=O,nt,-5.4,6.7,10.0,-6.2,
Cc1cc(C)c(C#N)c(SCC(=O)C2CC2)n1,nt,2.7,-2.2,-10.0,21.1,
COc1ccc(C(=O)NCC(=O)N2CCc3ccccc3C2)cc1,1,78.7*,-0.4,-1.3,-25.6,
O=C(N/N=C/c1ccncc1)c1ccc(NC(=O)c2ccc(Cl)cc2)cc1,1,8.4,-7.6,13.0,57.9*,Hck-Nef confirm=i
O=CNn1cnc2c(oc3nc(-c4ccccc4)cc(-c4ccco4)c32)c1=O,0.8,-15.4,5.5,-0.1,54.7*,Hck-Nef confirm=i
S=c1[nH]nc(COc2ccccc2)n1/N=C/c1ccco1,0.8,-9.3,-3.4,-8.3,16.5,
CCOC(=O)c1c(NC(=O)c2cc(C)on2)c2cc([N+](=O)[O-])ccc2n1C,nt,3.3,-3.0,45.2,13.3,
Cc1cnc(NC(=O)CC2CCCC2)s1,1.2,-7.9,1.1,-8.2,20.9,
NS(=O)(=O)c1ccc(CNS(=O)(=O)c2cc(C(=O)O)ccc2Cl)cc1,0.9,-12.9,3.9,2.4,63.2*,Hck-Nef confirm=i
N#Cc1c(-c2ccco2)nc(SCC(=O)Nc2cccc(Cl)c2)[nH]c1=O,0.9,-8.8,0.3,-1.8,56.2*,Hck-Nef confirm=+
O=C(OCC1CC(c2ccccn2)=NO1)c1ccc(Br)cc1 (configuration not stated),0.5,-1.2,42.5*,-3.7,-11.1,
CCOC(=O)c1sc(S(C)=O)c2c1CCc1conc1-2 (configuration not stated),nt,-3.7,8.4,-14.9,3.8,
NCCCCCC(=O)N/N=C/c1coc2ccccc2c1=O,nt,-7.0,3.1,1.4,84.0*,Hck-Nef confirm=+
O=C(CSc1nnc(CNc2ccc(F)cc2)o1)c1ccccc1,nt,2.4,8.5,-13.6,24.7,
O=C(CSc1nc(-c2ccc(F)cc2)nc2c1Cc1ccccc1O2)Nc1ccc(C(=O)O)cc1,0.4,-124.7,62.1*,96.8*,145.5*,Hck-Nef confirm=+
COc1ccccc1N1CCN(C(=O)CSc2nc(C)c(C)c(=O)[nH]2)CC1,1,-12.1,-2.8,-4.3,65.8*,Hck-Nef confirm=i
O=C(Cn1c(O)c(/C=C2\C=Nc3ccc(Br)cc32)sc1=O)N1CCCC1,1,39.0*,-1.2,5.4,76.2*,Hck-Nef confirm=i
CCCCNC(=O)c1cc2c(=O)n3cccc(C)c3nc2n(Cc2ccncc2)c1=N,1,-1.9,6.4,-4.0,67.2*,Hck-Nef confirm=i
CCN1CCCc2cc(CN(CCN3CCOCC3)C(=S)Nc3cc(F)cc(F)c3)ccc21,0.8,-17.1,-0.5,-5.8,55.2*,Hck-Nef confirm=i
Cc1ccc(O)c(NC(=S)NC(=O)/C=C/c2ccco2)c1,1,-9.9,-0.9,-10.2,75.4*,Hck-Nef confirm=+
c1ccc(CCNc2ccccc2)cc1,0.9,nt,nt,nt,nt,
Cc1ccc(Nc2nc3ccccc3nc2-n2nc(C)cc2C)cc1,0.9,2.6,51.9*,5.7,0.7,
COc1cc2ncnc(NCc3cccc(Cl)c3)c2cc1OC,0.9,8.9,3.3,-1.5,65.4*,
O=C(O)c1ccc(-c2ccc(/C=C3\NC(=O)N(Cc4ccc(Cl)cc4)C3=O)o2)cc1Cl,0.8,-40.6,13.1,12.7,52.5*,Hck-Nef confirm=i
SMILES,Diaphorase act,p47phox inh,eIF4E 4G PPI,14-3-3 Bad inh,Hck-Nef inh,others
COc1ccc(/C=C2\SC(=S)N(c3cccnc3)C2=O)cc1,nt,1.6,-5.9,0.9,17.4,
OCCNc1nc(Nc2ccccc2)nc(Nc2ccccc2)n1,0.9,-8.0,7.8,1.6,-0.1,
COCCN=c1scc(-c2ccco2)n1/N=C/c1ccc(O)c(O)c1O,0.2,-2.2,44.7*,37.3,59.4*,Hck-Nef confirm=+
COc1ccc(-c2csc(NC(=O)CSc3nnc(Nc4ccccc4C)s3)n2)cc1,1,-11.5,4.1,-18.6,26.0,
CCOC(=O)COc1cnc2ccccc2n1,1,-9.6,6.2,29.4,22.2,
CCN(CC)C(=O)C1CCCN(Cc2ccc3c(c2)OCO3)C1 (configuration not stated),1,3.3,-1.1,44.1,-15.1,
Cc1nc2ccccc2nc(=O)c1NNc1ccccc1,0.8,74.3*,5.2,-7.6,101.0*,Hck-Nef confirm=+
CCn1nc(C)c(NC(=O)/C=C/c2ccc(OC)c(COc3ccc(Cl)cc3Br)c2)c1C,1.1,71.4*,15.4,76.9*,98.7*,Hck-Nef confirm=i
COC(=O)c1ccc(C(=O)OC)c(NC(=S)N2CCN(c3cccc(Cl)c3)CC2)c1,0.8,-15.6,-4.5,-12.5,0.7,
